{"data": "Published values gathered from unrelated publications", "effect on": "cell growth or viability", "note": "Compare with care: the assays were run in different laboratories."}
{"Structure (SMILES)": "NS(=O)(=O)c1ccc(-n2nc(C(=O)NN3C(=O)CCC3=O)cc2-c2ccccc2)cc1", "cell line": "HT-29", "method": "fluorescence", "time": "48 h", "IC50 [µM]": 31.4}
{"Structure (SMILES)": "O=c1c2cc(Cl)ccc2nc(-c2ccccc2)n1N=Cc1ccc(F)cc1", "cell line": "LLC-PK1", "method": "MTT", "time": "72 h", "IC50 [µM]": 86.7}
{"Structure (SMILES)": "NS(=O)(=O)c1ccc(-n2nc(-c3nnc(S)o3)cc2-c2ccccc2)cc1", "cell line": "HT-29", "method": "fluorescence", "time": "48 h", "IC50 [µM]": 39.4}
{"Structure (SMILES)": "O=C(NO)c1ccc(N2CCN(Cc3cnc4ccccc4c3)CC2)cc1", "cell line": "LLC-PK1", "time": "48 h", "IC50 [µM]": "> 69.1"}
{"Structure (SMILES)": "COc1ccc(C=NNC(=O)c2cc(-c3ccccc3)n(-c3ccc(S(N)(=O)=O)cc3)n2)cc1OC", "cell line": "HT-29", "method": "fluorescence", "time": "48 h", "IC50 [µM]": 25.8}
{"Structure (SMILES)": "COc1cccc(-c2cc(NCc3ccc4c(c3)OCO4)nc(N)n2)c1", "cell line": "A2780", "time": "72 h", "IC50 [µM]": 0.0901}
{"Structure (SMILES)": "O=c1c2cc(Cl)ccc2nc(-c2ccccc2)n1N=Cc1ccccc1O", "cell line": "LLC-PK1", "method": "MTT", "time": "72 h", "IC50 [µM]": 75.7}
{"Structure (SMILES)": "CN1CCC(NC2CCc3[nH]c4c(C(N)=O)ccc(-c5ccccc5Cl)c4c3C2)CC1 (centres unmarked)", "cell line": "SU-DHL-4", "time": "96 h", "IC50 [µM]": 0.0223}
{"Structure (SMILES)": "COc1ccc(C=Nn2c(-c3ccccc3)nc3ccc(Cl)cc3c2=O)cc1OC", "cell line": "LLC-PK1", "method": "MTT", "time": "72 h", "IC50 [µM]": 462}
{"Structure (SMILES)": "Cc1nn(-c2ccc(S(=O)(=O)N3CCN(C)CC3)cc2)c2nn3nnnc3nc12", "cell line": "HT-29", "method": "MTT", "IC50 [µM]": 0.08}
{"Structure (SMILES)": "O=c1c2cc(Cl)ccc2nc(-c2ccccc2)n1N=Cc1ccco1", "cell line": "LLC-PK1", "method": "MTT", "time": "72 h", "IC50 [µM]": 154}
{"Structure (SMILES)": "Nc1cccc2c1C(=O)N(C1CCC(=O)NC1=O)C2=O (centres unmarked)", "cell line": "SU-DHL-4", "method": "CCK-8", "time": "7 days", "IC50 [µM]": "> 20"}
{"Structure (SMILES)": "CC(=NNC(=O)c1cc(-c2ccccc2)n(-c2ccc(S(N)(=O)=O)cc2)n1)c1ccc(Br)cc1", "cell line": "HT-29", "method": "fluorescence", "time": "48 h", "IC50 [µM]": 37.2}
{"Structure (SMILES)": "CC(C)(C)c1cnc(CSc2cnc(NC(=O)C3CCN(C(=O)CCCCCCCN4Cc5cc6c(cc5C4)C(=O)N(C4CCC(=O)NC4=O)C6=O)CC3)s2)o1 (centres unmarked)", "cell line": "SK-UT-1", "method": "MTT", "IC50 [µM]": 0.106}
{"Structure (SMILES)": "O=C(NO)c1ccc(N2CCN(Cc3c[nH]c4ccccc34)CC2)cc1", "cell line": "LLC-PK1", "time": "48 h", "IC50 [µM]": 13.3}
{"Structure (SMILES)": "CC(=O)O[C@H]1C(=O)[C@@]2(C)[C@H]([C@H](OC(=O)c3ccccc3)[C@]3(O)C[C@H](OC(=O)[C@H](O)[C@@H](NC(=O)c4ccccc4)c4ccccc4)C(C)=C1C3(C)C)[C@]1(OC(C)=O)CO[C@@H]1C[C@@H]2O", "cell line": "LLC-PK1", "method": "MTT", "time": "72 h", "IC50 [µM]": 1.31}
{"Structure (SMILES)": "COc1cccc2c1C(=O)c1c(O)c3c(c(O)c1C2=O)C[C@@](O)(C(=O)CO)C[C@@H]3O[C@H]1C[C@H](N)[C@H](O)[C@H](C)O1", "cell line": "LLC-PK1", "time": "48 h", "IC50 [µM]": 2.34}
{"Structure (SMILES)": "CC(=O)O[C@@H]1CC[C@@]2(C)[C@@H](CC[C@]3(C)[C@@H]2C(=O)C=C2[C@@H]4[C@@H](C)[C@H](C)CC[C@]4(C)CC[C@]23C)[C@@]1(C)C(=O)O", "cell line": "Caco-2", "method": "MTT", "time": "6 h", "IC50 [µM]": 1.61}
{"Structure (SMILES)": "NS(=O)(=O)c1ccc(-n2nc(C(=O)NN=Cc3cccnc3)cc2-c2ccccc2)cc1", "cell line": "HT-29", "method": "fluorescence", "time": "48 h", "IC50 [µM]": 32.3}
{"Structure (SMILES)": "O=c1c2cc(Cl)ccc2nc(-c2ccccc2)n1N=Cc1ccccc1", "cell line": "LLC-PK1", "method": "MTT", "time": "72 h", "IC50 [µM]": 303}
